# Test results taken from paper PMC2978023 (Journal of immunology (Baltimore, Md. : 1950), 2008).
# pKd: −log10 of the molar value. Where two headings read alike, the source gives them in different places. Ends that are not written are not given here. Peptide text beside a SMILES is read from it. * marks the point of attachment. Cbz = O=C(OCc1ccccc1)*
# Assays:
# αMβ2 on PMN = experiment: Soluble Alexa 488-labeled ligand binding to PMN, FACS; set-up: species or system human; details: clustering inhibitor, 1 h, 37 °C, mean ± SEM, n = 3
# How it was run: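 Human PMNs were incubated for 1 h at 37°C in HBSS/Ca²⁺/Mg²⁺ with soluble Alexa 488-labelled Plg or Fg, with or without clustering inhibitors. After two buffer washes, bound ligand was read by FACS; mean ± SEM, n = 3.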
# human PMNs = details: for PMN early/late apoptosis (% annexin V+ cells), inhibitor + Fg: clustering inhibitor + Fg 1 μM; for PMN early/late apoptosis (% annexin V+ cells), inhibitor + Fg / PMN early/late apoptosis (% annexin V+ cells), inhibitor + P1 / PMN early/late apoptosis (% annexin V+ cells), inhibitor + P2-C / PMN early/late apoptosis (% annexin V+ cells), inhibitor + Plg: mean ± SEM, n = 5; for PMN early/late apoptosis (% annexin V+ cells), inhibitor + P1: clustering inhibitor + P1 100 μM; for PMN early/late apoptosis (% annexin V+ cells), inhibitor + P2-C: clustering inhibitor + P2-C 100 μM; for PMN early/late apoptosis (% annexin V+ cells), inhibitor + Plg: clustering inhibitor + Plg 1 μM
# αMβ2 = αMβ2 clustering on PMNs, fluorescence microscopy; format: cell-based, human; details: Plg 1 μM + inhibitor, 4 h, 37 °C; MβCD 5 mM, peptide 18 0.5 μM, H7 300 μM, BDM 20 mM, cytochalasin D 10 μM, calpain inhibitor III 10 μM
# How it was run: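 Human PMNs were exposed to ligands (proteins 1 μM, peptides 100 μM) for 4 h at 37°C, or to 1 μM Plg together with clustering inhibitors at the final concentrations used in apoptosis assays. Cells were fixed in 4% paraformaldehyde and stained with anti-αM mAb OKMI plus Alexa 488 goat anti-mouse IgG. They were cytospun, mounted and imaged by fluorescence microscopy (×40/0.7 NA); PMNs came from four donors.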
# PMN = details: cited from earlier work; for effect on PMN apoptosis: ref [6]–[9]
# [1] = molecular target: recombinant purified β2 subunit (Homo sapiens, UniProt P05107); experiment: Solid-phase binding to purified β2 subunit
# How it was run: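 Purified recombinant αMβ2, αM or β2 (from HEK293 lines) was coated overnight at 4°C in TBS with 10 mM n-octyl-β-D-glucopyranoside and postcoated with 0.5% PVP for 1 h at 37°C. Biotinylated Plg or Ang(1–4) (0–10 μM) was bound for 2 h at 37°C in the same buffer plus 1 mM CaCl₂/MgCl₂. Binding was detected with alkaline phosphatase–avidin and pNPP at A405. Kd came from a one-site binding fit.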
# Chain of recombinant purified β2 subunit (P05107 23-769): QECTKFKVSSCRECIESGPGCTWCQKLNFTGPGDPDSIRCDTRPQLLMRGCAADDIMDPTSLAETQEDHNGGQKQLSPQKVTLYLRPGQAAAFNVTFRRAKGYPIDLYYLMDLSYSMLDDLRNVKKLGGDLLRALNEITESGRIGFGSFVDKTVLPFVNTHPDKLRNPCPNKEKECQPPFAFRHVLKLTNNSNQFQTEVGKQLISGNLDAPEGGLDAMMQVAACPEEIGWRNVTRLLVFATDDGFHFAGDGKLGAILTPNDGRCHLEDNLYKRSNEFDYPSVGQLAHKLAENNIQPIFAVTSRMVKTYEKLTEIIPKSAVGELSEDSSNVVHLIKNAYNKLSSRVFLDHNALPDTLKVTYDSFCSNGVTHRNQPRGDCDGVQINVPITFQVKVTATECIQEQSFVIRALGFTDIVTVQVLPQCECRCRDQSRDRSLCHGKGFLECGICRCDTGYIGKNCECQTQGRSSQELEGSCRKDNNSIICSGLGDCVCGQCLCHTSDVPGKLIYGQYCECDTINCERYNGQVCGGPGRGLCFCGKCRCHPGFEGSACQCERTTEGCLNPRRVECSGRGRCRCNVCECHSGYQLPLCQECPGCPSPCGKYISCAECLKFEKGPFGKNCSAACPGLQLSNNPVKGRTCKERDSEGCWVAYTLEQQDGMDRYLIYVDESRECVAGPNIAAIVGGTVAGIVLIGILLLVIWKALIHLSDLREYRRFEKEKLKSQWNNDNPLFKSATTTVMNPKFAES
molecule,measurement,setting,value
"CC(=O)C(C)=NO [BDM, 2,3-butanedione 2-monoxime]","ligand binding, inhibitor, no ligand (background)",αMβ2 on PMN,2.90 ± 0.5 MFI
same,"PMN early/late apoptosis (% annexin V+ cells), inhibitor + Fg","human PMNs; 16 h, 37 °C",98.7 ± 24%
same,"PMN early/late apoptosis (% annexin V+ cells), inhibitor + P1","human PMNs; 16 h, 37 °C",85.4 ± 20%
same,"PMN early/late apoptosis (% annexin V+ cells), inhibitor + P2-C","human PMNs; 16 h, 37 °C",97.8 ± 22%
same,"PMN early/late apoptosis (% annexin V+ cells), inhibitor + Plg","human PMNs; 16 h, 37 °C",99.2 ± 24%
same,effect on Plg-dependent αMβ2 clustering,αMβ2,blocked or significantly reduced
CC(C)[C@H](NC(=O)OCc1ccccc1)C(=O)N[C@H](C=O)Cc1ccccc1 [Calpain inhibitor III] (Cbz-Val-Phe-aldehyde),"ligand binding, inhibitor, no ligand (background)",αMβ2 on PMN,3.4 ± 0.4 MFI
same,"PMN early/late apoptosis (% annexin V+ cells), inhibitor + Fg","human PMNs; 16 h, 37 °C",88.9 ± 23%
same,"PMN early/late apoptosis (% annexin V+ cells), inhibitor + P1","human PMNs; 16 h, 37 °C",94.5 ± 22%
same,"PMN early/late apoptosis (% annexin V+ cells), inhibitor + P2-C","human PMNs; 16 h, 37 °C",74.7 ± 19%
same,"PMN early/late apoptosis (% annexin V+ cells), inhibitor + Plg","human PMNs; 16 h, 37 °C",97.1 ± 22%
same,effect on Plg-dependent αMβ2 clustering,αMβ2,blocked or significantly reduced
"C=C1[C@@H](C)[C@H]2[C@H](Cc3ccccc3)NC(=O)[C@]23[C@H](OC(C)=O)/C=C/[C@@](C)(O)C(=O)[C@@H](C)C/C=C/[C@H]3[C@@H]1O [Cytochalasin D, cytochalasin D]","ligand binding, inhibitor, no ligand (background)",αMβ2 on PMN,2.3 ± 0.3 MFI
same,"PMN early/late apoptosis (% annexin V+ cells), inhibitor + Fg","human PMNs; 16 h, 37 °C",55.5 ± 18%
same,"PMN early/late apoptosis (% annexin V+ cells), inhibitor + P1","human PMNs; 16 h, 37 °C",66.07 ± 15%
same,"PMN early/late apoptosis (% annexin V+ cells), inhibitor + P2-C","human PMNs; 16 h, 37 °C",77.4 ± 16%
same,"PMN early/late apoptosis (% annexin V+ cells), inhibitor + Plg","human PMNs; 16 h, 37 °C",66.6 ± 15%
same,effect on Plg-dependent αMβ2 clustering,αMβ2,blocked or significantly reduced
"CC1CNCCN1S(=O)(=O)c1cccc2cnccc12.Cl.Cl (stereo not drawn) [H7, 1-(5-isoquinolinylsulfonyl)-2-methylpiperazine dihydrochloride]","ligand binding, inhibitor, no ligand (background)",αMβ2 on PMN,3.2 ± 0.6 MFI
same,"PMN early/late apoptosis (% annexin V+ cells), inhibitor + Fg","human PMNs; 16 h, 37 °C",62.3 ± 16%
same,"PMN early/late apoptosis (% annexin V+ cells), inhibitor + P1","human PMNs; 16 h, 37 °C",60.1 ± 14%
same,"PMN early/late apoptosis (% annexin V+ cells), inhibitor + P2-C","human PMNs; 16 h, 37 °C",78.6 ± 17%
same,"PMN early/late apoptosis (% annexin V+ cells), inhibitor + Plg","human PMNs; 16 h, 37 °C",79.2 ± 18%
same,effect on Plg-dependent αMβ2 clustering,αMβ2,blocked or significantly reduced
COc1cccc(-c2cc(=O)c3ccccc3o2)c1N [PD 98059],effect on Plg-dependent PMN survival (in words),"human PMNs; PMN with Plg, 16 h, 37 °C","reduced Plg-dependent PMN survival, but to a lesser extent than the Akt inhibitor"
NCCCCCC(=O)O [ε-aminocaproic acid],effect on Plg-dependent PMN survival (in words),human PMNs,reduced
GM-CSF: agent that promotes PMN responsiveness,effect on PMN apoptosis,PMN,delay PMN apoptosis
IL-8: agent that promotes PMN responsiveness,effect on PMN apoptosis,PMN,delay PMN apoptosis
KIIPFNRLTIG [P2-C],pKd,[1],7.30
same,"PMN early/late apoptosis (% annexin V+ cells), no inhibitor","human PMNs; 16 h, 100 μM",20.1 ± 4%
TNF-α,effect on PMN death,PMN,promote PMN death
methyl-β-cyclodextrin [MβCD],"ligand binding, inhibitor, no ligand (background)",αMβ2 on PMN,3.09 ± 0.4 MFI
same,"PMN early/late apoptosis (% annexin V+ cells), inhibitor + Fg","human PMNs; 16 h, 37 °C",59.3 ± 15%
same,"PMN early/late apoptosis (% annexin V+ cells), inhibitor + P1","human PMNs; 16 h, 37 °C",66.3 ± 18%
same,"PMN early/late apoptosis (% annexin V+ cells), inhibitor + P2-C","human PMNs; 16 h, 37 °C",75.6 ± 17%
same,"PMN early/late apoptosis (% annexin V+ cells), inhibitor + Plg","human PMNs; 16 h, 37 °C",75.0 ± 13%
